bovine MsrA act: activators of bovine methionine sulfoxide reductase A; purified bovine MsrA, absorbance read-out; activation, % at 10.6 µM; hit rate 0.3% among 360,000; in the data active means activation above about 7.5%
NR1D1 modulator: modulates human Rev-erb alpha binding to DNA | hit rate 0.79% among 370,000 | Rev-erbα–FITC-DNA binding, fluorescence polarization, 90 min | P20393 | activity, % at 10 µM;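 active means activity above about 14%, limit read from the data; passing the limit was not always enough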
ARFGAP1 inh: inhibitors of rat ARFGAP1; Q62848; Arfgap1-stimulated ARF1 GTP hydrolysis, GDP FP detection; inhibition, % at 16.5 µM; hit rate 0.26% among 360,000;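 active means inhibition above a per-plate limit, mean inhibition of low control wells plus 3 SD, cut at about 25% in these data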
Target sequence (Q62848 1-136 limits assumed): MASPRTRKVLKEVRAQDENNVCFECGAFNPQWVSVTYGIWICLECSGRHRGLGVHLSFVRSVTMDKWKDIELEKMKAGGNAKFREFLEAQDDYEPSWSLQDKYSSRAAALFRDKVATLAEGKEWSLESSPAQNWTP
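System: truncated rat Arfgap1 GAP domain / Medium: HEPES-based buffer, pH 7.5 / Also added: N-terminally truncated human ARF1-GTP substrate / Incubation: enzyme reaction 120 min at 25 °C after 20 min preincubation / Measured by: FP of antibody-bound GDP Alexa 633 tracer, ex 620/em 688 nm / Replicates: singlicate, each compound tested once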
MsrA inh: inhibits bovine methionine sulfoxide reductase A; purified bovine MsrA, absorbance read-out; inhibition, % at 15.5 µM; hit rate 0.75% among 360,000; AID 651718; in the data active means inhibition above about 4.5%
ASAP1 GAP inh: blocks human ASAP1-stimulated Arf1 GTP hydrolysis. hit rate 0.19% among 360,000. AID 624377. inhibition, % at 16.5 µM. GDP FP detection; in the data active means inhibition above about 25%
Target sequence (Q9ULH1 325-724 limits assumed): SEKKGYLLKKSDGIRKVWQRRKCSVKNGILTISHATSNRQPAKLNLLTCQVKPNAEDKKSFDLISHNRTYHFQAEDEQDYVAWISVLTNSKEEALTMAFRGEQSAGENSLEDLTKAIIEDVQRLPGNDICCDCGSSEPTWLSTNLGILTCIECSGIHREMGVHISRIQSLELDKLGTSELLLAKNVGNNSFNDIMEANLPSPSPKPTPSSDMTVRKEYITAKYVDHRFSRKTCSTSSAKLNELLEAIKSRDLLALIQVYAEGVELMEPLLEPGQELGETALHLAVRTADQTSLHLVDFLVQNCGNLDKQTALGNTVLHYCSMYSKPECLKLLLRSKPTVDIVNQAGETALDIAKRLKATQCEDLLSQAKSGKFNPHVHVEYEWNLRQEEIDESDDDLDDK
HGIII-sPLA2 inh: Blocks human group III sPLA2 activity. AID 743126. inhibition, % at 12.2 µM. QFRET BODIPY PC-A2 liposome hydrolysis, fluorescence. hit rate 0.56% among 370,000;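 active means inhibition above mean plus 3 SD of compounds lying within the high and low control bounds, cut at about 19% in these data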
NR1D1 mod conf: confirmation of modulators of human Rev-erb alpha DNA binding | shares compounds with NR1D1 modulator | Rev-erb alpha FITC-DNA binding, fluorescence polarization, 90 min | activation, % at 25 µM | hit rate 61% among 3,000;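 active means activation at or above a set limit, or at least 3 SD above the negative control mean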
RORg DNA counter: counter-screen for Rev-erb alpha modulators: RORgamma DNA binding; shares compounds with NR1D1 modulator; purified RORgamma protein-FITC-DNA binding, fluorescence polarization; IC50, µM; hit rate 8% among 910; AID 1259320;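 active means Compounds whose fitted half-maximal concentration for disrupting protein-DNA binding is below 10 micromolar; the record names Rev-erb in its text, so the target is in doubt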
Each line names hits and unclear results; the compound was inactive in the other large screens (follow-up assays come after a bar, where shown). Compounds with a hit are over-represented: about 2.7% of the library has one in this group of screens.

COc1cc(CNC(=O)Nc2nc(C(N)Cc3ccc(C(F)(F)F)cc3)cs2)cc(OC)c1OC (stereo not drawn)	none
CCOC(=O)c1c(NC(=O)COC)sc(C)c1C	none
CC(C)c1cc(Cn2c3ccccc3c(=O)n2C(C)Cn2cc(-c3ccccc3)nn2)on1 (stereo not drawn)	none (no result: bovine MsrA act)
COCCN(CCOC)S(=O)(=O)c1ccc(C(=O)Nc2nc(-c3ccccc3)c(C(=O)c3ccccc3)s2)cc1	none
CCOC(=O)c1sc(NC(=O)CSc2nc3c(cc2C#N)CCCCC3)c(C#N)c1C	NR1D1 modulator 30 | NR1D1 mod conf 20
COc1ccc(CC(=O)OCc2cc3ccc(C)cc3[nH]c2=O)cc1	NR1D1 modulator 34 | NR1D1 mod conf 31
Nc1[nH]c(C(=O)c2ccccc2)c(-c2cccc3ccccc23)c1C(=O)NCc1ccccc1	none
COc1cc(C=Cc2nnc3c4ccccc4cnn23)cc(OC)c1OC	NR1D1 modulator 50.2 | NR1D1 mod conf 36.0 | RORg DNA counter inactive
O=S(=O)(CC1NCc2cc(F)ccc21)NCc1ccc(F)cc1 (stereo not drawn)	none (no result: bovine MsrA act, ARFGAP1 inh, MsrA inh, ASAP1 GAP inh)
CC(=O)c1ccc(-c2cnc3c(NC=O)cc(-c4ccccc4Oc4ccccc4)cn23)cc1	none
CC(NC(=O)c1ccc(N(C)C)cc1)C1CC2CCC1C2 (stereo not drawn)	NR1D1 modulator 31 | NR1D1 mod conf 18
CC1CCN(S(=O)(=O)c2ccc3c(c2)c(=O)c(C(=O)NCc2cccs2)cn3C)CC1	NR1D1 modulator 29 | NR1D1 mod conf inactive
CC(=O)Nc1c(-c2ccc(C)cc2)nc2ncccn12	none (no result: bovine MsrA act, ARFGAP1 inh, MsrA inh, ASAP1 GAP inh)
Cc1nc(SCc2nc3ccccc3[nH]2)c2oc3cc(Br)ccc3c2n1	NR1D1 modulator 46.4 | NR1D1 mod conf 53.2 | RORg DNA counter inactive
COc1cc(-c2nc(-c3ccc(Br)o3)no2)cc(OC)c1OC	NR1D1 modulator 27 | NR1D1 mod conf inactive
C/C(=N\NC(=O)c1ccncc1)c1cc2ccccc2o1	none
CCOC(=O)c1nn(-c2ccc(F)cc2)c(=O)cc1OCC(=O)Nc1cccc(C)c1	NR1D1 modulator 101 | NR1D1 mod conf 93 | RORg DNA counter inactive
N#CC1=C(Nc2ccccc2Cl)SC2(CCCC2)NC1=O	none (no result: NR1D1 modulator, ARFGAP1 inh, MsrA inh, ASAP1 GAP inh, HGIII-sPLA2 inh)
Cc1ccc(C2(C(F)(F)F)NC(=O)N3C(=C2C#N)Nc2ccccc23)cc1 (stereo not drawn)	NR1D1 modulator 33.5 | NR1D1 mod conf 32.3 | RORg DNA counter inactive
O=C(CCn1nnc(-c2cccs2)n1)N1CCOCC1	none (no result: bovine MsrA act, ARFGAP1 inh, MsrA inh, ASAP1 GAP inh)
CN1CCN(C2=C(Cl)C(=O)N(c3ccc(Cl)cc3)C2=O)CC1	none (no result: NR1D1 modulator, ARFGAP1 inh, MsrA inh, ASAP1 GAP inh, HGIII-sPLA2 inh)
CCCS(=O)(=O)NC(=O)C1(C)CCCN(C(=O)c2cccc(C(F)(F)F)c2)C1 (stereo not drawn)	none
S=c1[nH]c2ccccc2n2cccc12	none
O=S1(=O)c2ccc(N3CCCC3)cc2Oc2ccccc2CN1Cc1cn(Cc2ccc(C(F)(F)F)cc2)nn1	none (no result: bovine MsrA act, ARFGAP1 inh, MsrA inh, ASAP1 GAP inh)
Cc1ccc(C)c(NC(=O)CSc2nc3ccccc3nc2N2CCOCC2)c1	NR1D1 modulator 32 | NR1D1 mod conf 24
COc1ccc(C2CC(c3ccc(Cl)c(Cl)c3)Nc3nc(N)nn32)cc1 (stereo not drawn)	NR1D1 modulator 31 | NR1D1 mod conf 17
O=C(c1cccs1)N1C(=O)c2cccc3cccc1c23	NR1D1 modulator 51 | NR1D1 mod conf 42 | RORg DNA counter inactive
Cc1ccc(NC(=O)[C@@H]2CC(=O)O[C@@H]2c2ccccc2)c(C)c1	none (no result: bovine MsrA act, ARFGAP1 inh, MsrA inh, ASAP1 GAP inh)
CCN(CC)c1ccc2cc(C(=O)NCc3ccc(F)cc3)c(=N)oc2c1	NR1D1 modulator 40 | NR1D1 mod conf 32 | RORg DNA counter inactive
Cc1ccc(-n2nc(C(=O)c3ccccc3)n3c(=O)cc(-c4ccccc4)nc23)cc1	NR1D1 modulator 49 | NR1D1 mod conf inactive
COc1ccc(NC(=O)c2cc3nc(-c4ccccc4)cc(-c4ccccc4)n3n2)c(OC)c1	NR1D1 modulator 21.2 | NR1D1 mod conf inactive
Cn1c(/C(C#N)=C(\O)c2ccc(Cl)s2)nc2ccccc21	NR1D1 modulator 49.7 | NR1D1 mod conf inactive
CC1Cc2ccccc2N1C(=O)COC(=O)c1cc(Br)ccc1O (stereo not drawn)	NR1D1 modulator 35 | NR1D1 mod conf 25
COc1cc(NC(=O)c2ccccc2)c(C)cc1NC(=O)CSc1nnc(-c2ccccc2F)n1-c1ccc(C)cc1	none (no result: bovine MsrA act, ARFGAP1 inh, MsrA inh, ASAP1 GAP inh)
CC(C)Cn1c(N)c(C(=O)COC(=O)c2cc(C(F)(F)F)nc3c(C(F)(F)F)cccc23)c(=O)n(C)c1=O	NR1D1 modulator 46 (no result: bovine MsrA act) | NR1D1 mod conf 21
O=C1CCCC2=C1C1(CCCCC1)N=C(Nc1nc3ccccc3o1)N2	none
C[C@H](CO)N1C[C@H](C)[C@@H](CN(C)Cc2ccc(-c3ccccc3)cc2)OCc2cnnn2CCCC1=O	none
COC(=O)c1ccccc1-c1c2ccc(=N)cc-2oc2cc(N)ccc12	NR1D1 modulator active | NR1D1 mod conf active | RORg DNA counter inactive
Cc1ccc(C(=O)N2CCC[C@@H]2C(=O)N2CCC[C@H]2C(=O)NCc2ccccc2)cc1	none (no result: bovine MsrA act)
Cc1cccc2c1N(CCCOc1ccc(C(C)(C)C)cc1)C(=O)C2=O	none (no result: NR1D1 modulator, ARFGAP1 inh, MsrA inh, ASAP1 GAP inh, HGIII-sPLA2 inh)
CCOC(=O)c1sc(NC(=S)NC(=O)C2CCCC2)cc1C	NR1D1 modulator 70 | NR1D1 mod conf 40 | RORg DNA counter inactive
O=C(CCc1nc2sc3c(c2c(=O)[nH]1)CCCC3)Nc1cccc(Cl)c1	NR1D1 modulator 30 | NR1D1 mod conf 21
Cc1cc2c(s1)c1cnn(Cc3cc(F)ccc3F)c(=O)c1n2C	none (no result: bovine MsrA act, ARFGAP1 inh, MsrA inh, ASAP1 GAP inh)
NS(=O)(=O)c1ccc(CCNc2ccn3nc(-c4ccccc4)cc3n2)cc1	none
Cn1c(N)c(C(=O)CSc2nn(-c3ccc(F)cc3)c(=S)s2)c(=O)n(C)c1=O	NR1D1 modulator 42 | NR1D1 mod conf 42 | RORg DNA counter inactive
CCOC(=O)c1cnc2c(cnn2C)c1NCc1ccc(OC)cc1	NR1D1 modulator 28 | NR1D1 mod conf 22
CCOC(=O)c1sc2nc(C(C)C)c3c(c2c1N)CC(C)(C)OC3	NR1D1 modulator 23 | NR1D1 mod conf inactive
COc1ccc(-c2cc(C(=O)Nc3cc(C)on3)no2)cc1OC	NR1D1 modulator 36.4 | NR1D1 mod conf 28.9
COc1ccc(/C=C(/NC(=O)c2ccccc2)C(=O)NCc2ccncc2)cc1	none
COc1ccc2oc(=O)c(C(=O)NCc3ccc(F)cc3)cc2c1	NR1D1 modulator 30 | NR1D1 mod conf inactive
Cc1ccc(CNC(=O)c2cc3c(=O)n(C)c4ccccc4c3n2C)cc1	NR1D1 modulator 63.1 | NR1D1 mod conf 43.2 | RORg DNA counter inactive
O=C(NCc1ccccc1)C(c1ccccc1F)n1c(=O)c(-c2ccco2)nc2ccccc21 (stereo not drawn)	none (no result: bovine MsrA act)
